# CRFR2-BP ag: agonists of human CRF-binding protein/CRF-R2 receptor complex; HEK293 CRF-R2/CRF-BP, calcium dye fluorescence (FLIPR); percent of saturating CRF peptide response; activation, % at 13.2 µM; 0.46% of 350,000 active; AID 588473;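 active means activation of at least 50%, plus an integration ratio under a set limit after plate pattern correction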;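 further: plate controls were neutral control wells without compound for no effect and CRF at EC100 for full effect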
# CRFR2-BP antag: blocks CRF-induced signaling of the CRF-BP/CRF-R2 complex | AID 588475 | 0.59% of 350,000 active | HEK293 CRF-R2/CRF-BP, CRF-induced calcium fluorescence | inhibition, % at 11.8 µM;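 active means inhibition of the ligand-induced calcium signal above about 50% at the single tested concentration, limit read from the data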
# H9c2 protect: protects H9c2 cardiomyocytes from peroxide injury; 0.63% of 360,000 active; protection from H2O2 cell death, % at 20 µM; AID 588492; H2O2 injury protection, ATPLite, 2 h;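 active means compounds giving at least 50% protection of heart cells from peroxide-induced death in the single-dose screen, raw or plate-pattern-corrected value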;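 further: 0% = DMSO wells with peroxide and 100% = DMSO wells without peroxide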
# beta cell repl: MIN6 beta-cell proliferation induction; 0.29% of 330,000 active; MIN6 cells proliferation, ATPlite luminescence, 48 h; cells starved in 0.2% serum; 100% = growth in 10% serum; AID 2380; proliferation, % at 10 µM;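 active means compounds whose signal lies at least 3.5 SD above the mean of all wells on their plate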;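 further: 0% = DMSO-treated cells in low-serum medium and 100% = 10% serum control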
# UCH37 inh: inhibitors of human deubiquitinating enzyme UCH37; purified proteasome/UCH37, Ub-AMC cleavage fluorescence; 0.33% of 330,000 active; inhibition, % (concentration not given with the values); AID 588478; Q9Y5K5;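 active means mean inhibition over replicate wells above about 20%, limit read from the data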;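 further: 0% = compound-free wells with enzyme and 100% = wells lacking proteasome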
# Target sequence (Q9Y5K5 whole entry, looked up): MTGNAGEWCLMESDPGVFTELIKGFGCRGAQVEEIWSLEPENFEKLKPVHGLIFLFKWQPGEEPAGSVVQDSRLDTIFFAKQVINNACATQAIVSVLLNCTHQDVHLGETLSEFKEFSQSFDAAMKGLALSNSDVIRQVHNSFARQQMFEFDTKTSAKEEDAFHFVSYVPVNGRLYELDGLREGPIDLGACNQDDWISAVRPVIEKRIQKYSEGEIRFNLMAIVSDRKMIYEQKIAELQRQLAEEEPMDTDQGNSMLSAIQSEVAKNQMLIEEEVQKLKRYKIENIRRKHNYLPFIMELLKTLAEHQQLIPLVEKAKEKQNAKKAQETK
#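 Material: human UCH37 enzyme supplied as purified proteasome complex. Measure: % inhibition of Ub-AMC cleavage fluorescence. Medium: pH 7.4 Tris-HCl (50 mM) with ovalbumin, ATP-MgCl2, DTT. Times: 30 min preincubation with enzyme, 25 min cleavage at room temperature. Detection: AMC fluorescence intensity at 355/460 nm.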
# hiPSC survival: enhancers of human iPSC single-cell survival; hiPSC single-cell survival, ATPlite luminescence; 100% = ROCK inhibitor wells, 0% = DMSO; survival enhancement, % at 20 µM; 0.044% of 360,000 active; in the data active means survival enhancement above about 18%;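 further: cells exposed to compounds for 16 hours before the ATP read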
# * hit, by the source's call; i = inactive; x = no result given. Most compounds without a hit are left out; they make up all but 2.1% or so of the library.
SMILES,CRFR2-BP ag,CRFR2-BP antag,H9c2 protect,beta cell repl,UCH37 inh,hiPSC survival
O=C(O)CCNc1nc(-c2ccccc2)c2cc(Br)ccc2n1,96*,-25,-1,0,-12,0
ON=Cc1cc(Br)ccc1OCc1ccccc1F,x,x,x,x,2,x
C=CCC[C@@H](Cc1ccc(F)cc1)C(=O)OC[C@H](Cc1c[nH]c2ccccc12)NC(=O)[C@@H](CC=C)CC(=O)NCCO,58*,-27,13,-5,0,0
NC(=O)Cn1cc(C=NNC(=O)c2ccc(Cn3cc(Cl)cn3)o2)c(-c2ccccc2)n1,x,x,x,x,-25,x
CCOc1ccc(OCc2ccc(C(=O)NN=C(C)c3ccccn3)cc2)cc1,x,x,x,x,1,x
Cn1c(=O)c2c(nc(NCCCO)n2C/C=C/c2ccccc2)n(C)c1=O,1,-6,62*,0,2,4
COC(=O)C(NC(=O)c1ccc(F)cc1)(Nc1ncc(S(=O)(=O)c2ccc([N+](=O)[O-])cc2)s1)C(F)(F)F (stereo not drawn),-5,58*,-13,-5,1,0
CC1=Nc2ccccc2/C1=C\c1nc(-c2ccccc2)oc1O,10,-15,-6,-4,5,0
CN(C)c1ccc(/C=C(\C#N)C(=O)c2ccccc2)cc1,212*,-189,-17,x,7,0
CC(/C=C/c1ccco1)=NNC(=O)C(O)c1ccccc1 (stereo not drawn),x,x,x,x,11,x
CCN1C(=O)/C(=C/N(C)c2ccccc2)OC1=S,0,-7,12,-2,9,-1
O=C(O)c1ccc(C=NNc2ccc(F)cc2F)cc1,x,x,x,x,11,x
COc1ccc(/C=N/NC(=O)c2cc(OC)c(OC)c(OC)c2)cc1CN1CCc2cc(OC)c(OC)cc2C1C (stereo not drawn),-2,8,66*,-4,x,0
COc1ccc(C(=O)Oc2cccc3cccnc23)cc1[N+](=O)[O-],0,2,-3,0,6,1
COc1ccc(NS(=O)(=O)c2ccc(C)cc2)c([N+](=O)[O-])c1,-9,30,-3,-3,2,-1
O=c1oc2ccc3ccccc3c2cc1-c1nnc(-c2ccccc2)o1,2,61*,80*,-3,-136,1
Cc1nn(-c2ccccc2)c(C)c1C=NNC(=O)CSc1nnc(SCc2ccc(Cl)cc2)s1,x,x,x,x,6,x
COc1cc(C=NNC(=O)CCn2nnc3ccccc32)ccc1O,x,x,x,x,-1,x
CC(=O)c1ccc(N2CCN(C(=O)c3cccc(Oc4ccccc4)c3)CC2)cc1,-1,78*,-16,-3,2,0
COc1ccc(C(=O)COC(=O)C(CCCCN2C(=O)C3C4C=CC(C4)C3C2=O)N2C(=O)C3C4C=CC(C4)C3C2=O)cc1 (stereo not drawn),1,3,75*,0,7,4
N#Cc1c(-c2ccco2)cc(-c2ccccn2)nc1N,1,-28,88*,-2,-365,-2
Cc1ccc(S(=O)(=O)c2nnn3c2nc(N2CCOCC2)c2ccccc23)c(C)c1,-1,106*,7,5,-9,-1
COc1ccc(CC(=O)N2CC3(C)CC2CC(C)(C)C3)cc1 (stereo not drawn),0,-8,4,0,3,4
COc1ccccc1N1CCN(N=Cc2ccc([N+](=O)[O-])cc2)CC1,x,x,x,x,5,x
O=c1cc(C(F)(F)F)[nH]c2c(C(F)(F)F)cccc12,54*,33,-24,-8,-125,3
SMILES,CRFR2-BP ag,CRFR2-BP antag,H9c2 protect,beta cell repl,UCH37 inh,hiPSC survival
CC(Oc1ccc(Br)cc1)C(=O)Nc1ccc(S(=O)(=O)NC2=NCCCCC2)cc1 (stereo not drawn),81*,-79,-6,x,3,0
CC1=C(C(=O)N(C(C)C)C(C)C)CC(CC(=O)NC2CCCCC2)C(=O)N1Cc1ccccc1 (stereo not drawn),-3,59*,-1,x,x,0
Cn1c(=O)[nH]c(=O)c2c1nc(N1CCCCCC1)n2Cc1cccc2ccccc12,-1,-15,-3,-5,32*,4
CN(C)c1ccc(C(=O)OCC(=O)Nc2ccc(S(N)(=O)=O)cc2)cc1,8,54*,-10,0,-3,2
COC(=O)c1ccc(C=NNc2nc(-c3ccccc3)cs2)cc1,x,x,x,x,-13,x
COc1ccc(/C=N/NC(=O)c2cc3c(OC)ccc(OC)c3[nH]2)cc1O,-2,0,66*,-3,x,0
Cc1cccc(C(=O)NN=Cc2ccccn2)c1,x,x,x,x,0,x
COc1ccc(C=NNc2cc(C)nc3c(C)cccc23)cc1,x,x,x,x,-34,x
O=C1c2ccccc2C(=O)c2c(O)c(O)cc(O)c21,4,52*,-10,-2,5,-1
O=C(CCCCCNC(=O)c1ccccc1)NN=Cc1ccc(F)cc1,x,x,x,x,4,x
O=c1[nH]c2cccc(F)c2n2cccc12,1,-51,51*,1,3,0
CCNc1nc(NCC)n2c(SCC(=O)Nc3c(C)cccc3C)nnc2n1,-1,2,3,-3,-3,0
COC(=O)c1ccc(CSc2ccc3nnc(-c4cccc(F)c4)n3n2)o1,-6,32,105*,3,-2,2
CC(=O)NCc1ccc(C(=O)O)cc1,0,86*,4,-1,3,0
O=C(O)c1cccc2c1C(=O)N(Cc1ccccc1)C2,0,63*,1,-3,-1,-1
COc1ccc(C=NN(C)C2=NCCN2)c(OC)c1OC,x,x,x,x,1,x
COc1ccc(-c2cc(C(=O)NN=Cc3ccc4c(c3)OCO4)c3ccccc3n2)c(OC)c1,x,x,x,x,-16,x
CC(=O)c1ccc(NC(=O)CN2CCN(S(=O)(=O)c3ccc4ccccc4c3)CC2)cc1,1,6,-3,-3,3,0
COC(=O)/C=C1/S/C(=N/N=Cc2ccco2)NC1=O,x,x,x,x,18,x
COc1cccc(C2CC(c3cccs3)=NN2C(=S)Nc2ccccc2)c1OC (stereo not drawn),3,81*,2,0,-1,0
CN(C)CCCNC(=O)c1ccccc1Oc1ccccc1,2,59*,5,-2,3,0
CC(=N/N=C1/NC(=O)C(CC(=O)Nc2ccc(C)c(Cl)c2)S1)C(C)C (stereo not drawn),x,x,x,x,3,x
Cc1ccc(C=NNC(=O)c2ccco2)s1,x,x,x,x,15,x
CCOC(=O)C1=C(C)N=c2s/c(=C\c3ccncc3)c(=O)n2C1c1ccc2c(c1)OCO2 (stereo not drawn),4,-19,55*,-4,x,-1
FC(F)(F)c1cnc(NN=Cc2ccncc2)c(Cl)c1,x,x,x,x,11,x
Cc1noc(C(F)(F)F)c1C(=O)NNC(=O)c1cccc(C(F)(F)F)c1,2,114*,-3,-3,2,0
CC(C)CNC(=O)CN1c2cccc3cccc(c23)S1(=O)=O,1,79*,8,-1,-83,-1
